# PolyA inh: yeast polyadenylation inhibition. 300,000 compounds, 0.02% hits. S. cerevisiae SKY197-pL101 polyadenylation reporter, beta-gal luminescence; efflux-impaired pdr1/pdr3 knockout yeast; score 100 = 6 SD above DMSO. activity score, % at 12 µM;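 active = lowest replicate activity score at least 50, where 100 means six control SD above control mean; inconclusive = lowest score under 50 but half or more replicates reach 50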;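 also: yeast exposed to compound for 9 h at 30 °C; higher score means more reporter readthrough which indicates perturbed polyadenylation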
# NALP1 yeast inh: NALP1 inhibition | inhibition, % at 10 µM | S. cerevisiae NALP1/ASC/caspase-1 growth, X-gal OD620, 72 h | 280,000 compounds, 0.61% hits; in the data active = inhibition mostly above about 24%, no sharp cut-off; inactive = mostly below about 32%
# Lmaj promast: Leishmania major promastigote growth inhibition | Leishmania major promastigotes, resazurin fluorescence viability | 200,000 compounds, 9% hits | inhibition, % at 10 µM; in the data active = inhibition above about 50%;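 also: promastigotes grown with compound for 44 hours at 28 °C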
# Calb FLC: affects C. albicans growth with fluconazole | C. albicans CaCi-2 (fluconazole-resistant clinical isolate) + fluconazole, Alamar Blue growth, 48 h | growth inhibition, % (test concentration not listed) | 300,000 compounds, 0.57% hits | AID 1979;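 active = growth inhibition above about 58% in most replicates, limit read from the data, passing the limit was not always enough; inconclusive = exactly half the replicates above a set limit; inactive = most replicates below a set limit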;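 also: all wells also contain fluconazole at 8 µg/ml as a sub-toxic cotreatment; 0% = median of DMSO wells and 100% = median of geldanamycin control wells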
# T cruzi inh: T. cruzi replication inhibition | T. cruzi beta-gal in NIH3T3, luminescence, 90 h | inhibition, % (no concentration beside the values) | 300,000 compounds, 1.4% hits | AID 1885;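 active = mean inhibition across valid replicates above about 55%, limit read from the data; inconclusive = mean below that limit but half or more replicates reach it; inactive = mean below it, under half of replicates reach it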;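 also: signal also drops with host cell toxicity which is not excluded here; 0% = plate median of DMSO wells and 100% = zero luminescence signal; higher percent means less beta-gal luminescence so fewer parasites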
#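 Test system: β-gal T. cruzi (Tulahuen C4) inside NIH/3T3 cells / Quantity: 5,000 cells/well / Measured by: luminescence from GalScreen with 0.05% NP40, read after 60 min / Medium: DMEM plus 2% FBS / Measure: parasite load inhibition, % / Reagent: Tulahuen C4 trypomastigotes, 5000/well / Schedule: co-culture of at least 90 h after 3 h attachment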
# NLRP3 yeast inh: inhibitors of NALP3 inflammasome in yeast; Yeast reconstituted NLRP3/ASC/caspase-1, beta-gal luminescence, 24 h; inhibition, % at 10 µM; 330,000 compounds, 0.39% hits; AID 2825;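 active = inhibition of 50% or more; inactive = inhibition below 50%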;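 also: plate controls were induced DMSO wells for no effect and uninduced yeast grown without galactose for full effect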
# * hit, by the source's call; ? = inconclusive; nt = not tested or not shown. Only a selection was taken, and hits are over-represented in it overall.
SMILES,PolyA inh,NALP1 yeast inh,Lmaj promast,Calb FLC,T cruzi inh,NLRP3 yeast inh
COc1c(C)cc(Br)cc1C(=O)Nc1ccccc1C,-29.9,1.9,-3.7,-20.2,-19.2,26.9
Cn1c2ccccc2c(=O)c2cc(NCCCN3CCOCC3)ccc21,nt,nt,nt,nt,nt,-0.1
O=[N+]([O-])c1ccc(N2CCN(Cc3ccccc3)CC2)c(S(=O)(=O)N2CCOCC2)c1,-8.7,-18.5,93.2*,1.6,17.0,15.0
CCC(C)[C@@H](C(=O)Nc1ccc2c(c1)OCO2)N1Cc2ccccc2C1=O (some centres not stated),-6.8,-17.8,60.8*,-3.2,17.2,17.0
Cc1ccccc1NC(=O)CN1C(=O)CSc2ccc(S(=O)(=O)N3CCCCC3)cc21,-8.9,17.6,nt,8.5,5.5,-6.6
CCOC(=O)c1sc2nc(NC(=O)C3CC3)sc2c1C,-5.5,5.3,1.6,-4.1,7.7,29.1
COc1cc2c(cc1NC(=O)CSc1nc3ccc(C)cc3[nH]1)oc1ccccc12,2.3,8.6,65.2*,8.5,47.4,12.8
C(=N\Nc1ccc(-n2ccnc2)nn1)/c1ccccc1,-2.2,44.0*,-1.5,6.6,-3.5,19.4
CCN1C(=O)c2cccc3c(S(=O)(=O)NCc4ccccc4)ccc1c23,nt,nt,nt,nt,nt,6.5
Cc1ccc(C(=O)N2CCN3C(=O)c4ccccc4C23c2ccccc2)cc1 (configuration not stated),-2.9,-11.4,53.6*,-38.3,6.2,2.4
OCCNCc1cccc(OCc2ccc(Cl)cc2)c1,-8.2,2.3,54.3*,-20.6,5.1,21.0
COc1cccc(CNCc2ccc(OC)cc2OC)c1,0.6,-4.7,nt,-8.5,-8.7,14.7
CCCn1c(=O)c2ccccc2n2c(SCc3cc(=O)n4ccsc4n3)nnc12,nt,nt,2.4,nt,nt,nt
CCN1CCN(C(=O)C2c3cc(OC)c(OC)cc3C(=O)N(C)C2c2ccc(SC)cc2)CC1 (configuration not stated),14.9,-80.4,76.5*,-0.9,-8.0,13.5
Cc1cc(C)nc(N2CCC(C(=O)Nc3nnc(C)s3)CC2)n1,-9.3,-15.9,-6.8,-15.1,5.7,11.3
COc1ccc(-c2nc(-n3c(C)c(C(C)=O)c(C(C)=O)c3C)sc2C)cc1OC,-1.7,13.6,66.2*,?,-8.6,7.5
COc1ccc(C(=O)OC(COc2ccccc2)Cn2ccnc2)cc1 (configuration not stated),-64.1,-3.3,100.0*,-2.0,47.2,13.2
CN1CCN(C2=Nc3cc(F)ccc3Cc3ccccc32)CC1,3.4,10.1,nt,nt,14.7,22.5
Cc1c(NC(=O)c2ccc(N3CCCC3)c([N+](=O)[O-])c2)cccc1-c1nc2ccccc2s1,-6.8,22.9,71.3*,-6.5,41.0,5.5
COc1cc(=O)[nH]c(SC(C)C(=O)Nc2cc(C)on2)n1 (configuration not stated),11.2,13.7,nt,-3.8,-2.6,10.1
Cc1ccccc1NC(=O)c1ccccc1NC(=O)CCC(=O)O,12.4,24.2,-8.1,13.9,-6.0,3.8
FC(F)(F)c1ccccc1CN1CCN(C2CCCCCC2)CC1,-16.4,40.8,97.2*,?,28.9,23.5
O=S(=O)(NN1CCOCC1)c1ccc(Br)cc1,14.9,4.3,nt,nt,-7.5,12.4
O=C(NC1CCCCC1)C(c1ccccc1)N1CCc2ccccc21 (configuration not stated),14.7,-9.9,50.4*,-7.4,17.5,-39.4
O=C(COc1ccccc1)N/N=C/c1ccc([N+](=O)[O-])o1,-1.6,20.8,100.3*,-15.9,82.6*,14.7
SMILES,PolyA inh,NALP1 yeast inh,Lmaj promast,Calb FLC,T cruzi inh,NLRP3 yeast inh
CC1C/C(=C/c2ccco2)C(=O)/C(=C/c2ccco2)C1 (configuration not stated),-20.9,25.9,6.5,-7.1,-10.2,2.9
CCOc1ccc(C(=O)Nc2nc3ccccc3[nH]2)cc1OCC,-14.9,-1.6,52.0*,7.7,17.6,13.9
CN(CC(=O)NC1CCCCCC1)S(=O)(=O)c1cnc[nH]1,4.1,-1.2,-6.9,13.4,-8.7,9.0
Cc1ccc(C)c(SCC(=O)OCC(=O)N2CC(C)OC(C)C2)c1 (configuration not stated),-13.8,5.1,-7.8,6.8,2.7,-10.8
N=c1n(CCO)c2ccccc2n1CCOc1ccc(Cl)cc1Cl,5.7,-34.7,97.6*,13.1,20.8,12.4
CCn1c(=O)c(C(=O)NCc2ccccc2)c(O)c2ccccc21,-17.1,7.9,nt,-7.7,-0.2,13.8
COc1ccc(O)c(/C=N/NC(=S)Nc2cccc(S(=O)(=O)N(C)C)c2)c1,-11.3,-2.6,99.4*,-3.7,9.4,nt
Cc1ccc(-c2nc3ncccc3o2)cc1NC(=O)Cc1ccc(Cl)cc1,-5.1,8.2,-5.8,5.5,-2.6,7.5
Cc1cc(C)n(-c2ccc(C(=O)NC3CCCCC3)cc2)n1,-14.8,-9.2,-4.5,28.1,11.3,3.5
CCN1CCN(S(=O)(=O)c2ccc(C(=O)Nc3sc4c(c3C(N)=O)CCN(CC)C4)cc2)CC1,-11.2,19.6,nt,1.5,5.6,18.6
Cc1noc(NS(=O)(=O)c2ccc(NC(=O)CSc3nc4ccccc4[nH]3)cc2)c1C,22.0,19.2,-6.6,30.6,-21.6,13.1
CCOC(=O)c1sc2ncnc(N3CCN(C)CC3)c2c1C,7.6,13.1,12.5,4.5,53.4,15.7
CC(=O)NC1CC2CCC(C1)N2Cc1ccc(C)cc1 (configuration not stated),23.6,9.7,89.8*,-5.8,8.8,5.8
CCOc1ccc(S(=O)(=O)N/N=C2/CC(c3ccccc3)Oc3ccccc32)cc1 (configuration not stated),6.1,-16.9,50.2*,-7.0,33.6,6.7
O=C(Nc1ccon1)C12CC3CC(C1)CC(n1cnc([N+](=O)[O-])n1)(C3)C2,25.2,5.7,61.9*,-8.8,59.2*,-8.6
CCOC(=O)C1(CCOc2ccccc2)CCN(Cc2ccc(CO)o2)CC1,11.0,6.5,61.7*,-53.2,5.5,15.7
O=C1/C(=C/c2ccc(O)cc2)COc2ccccc21,-13.2,17.6,nt,-7.0,-4.7,49.1
O=C(NC(NC(=S)Nc1c(Cl)cccc1Cl)C(Cl)(Cl)Cl)c1cccc([N+](=O)[O-])c1 (configuration not stated),1.3,14.6,38.6,-1.3,58.6*,19.0
CC(C)CC(C(=O)NC1CCCC1)N(Cc1cccs1)C(=O)c1snc(C(N)=O)c1N (configuration not stated),-6.2,-95.1,93.1*,11.5,12.0,2.3
Cc1cc(C)cc(OCC(=O)OCC(=O)c2c(N)n(C)c(=O)n(C)c2=O)c1,8.7,7.2,-2.5,-1.9,-5.0,12.2
c1ccc(C2=Nn3c(nnc3-c3cc(-c4ccccc4)n[nH]3)SC2)cc1,7.9,12.8,63.1*,-0.7,25.6,6.9
